Screens as filed in PubChem.
V1R ag counter: V1a receptor agonism, counter-screen for OXTR agonists; activation, % at 3 µM; AID 2797; actives 0.25% (n = 320,000); P37288; CHO-V1R cells, Fluo-8 calcium fluorescence, agonist mode; 0% DMSO, 100% 3 nM vasopressin;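 active = activation above the mean activation of all tested compounds plus 3 SD, per screening run, cut at about 20% in these data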;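 also: signal is peak over basal fluorescence ratio across a 100 second FLIPR read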
Target sequence (P37288 whole entry, looked up): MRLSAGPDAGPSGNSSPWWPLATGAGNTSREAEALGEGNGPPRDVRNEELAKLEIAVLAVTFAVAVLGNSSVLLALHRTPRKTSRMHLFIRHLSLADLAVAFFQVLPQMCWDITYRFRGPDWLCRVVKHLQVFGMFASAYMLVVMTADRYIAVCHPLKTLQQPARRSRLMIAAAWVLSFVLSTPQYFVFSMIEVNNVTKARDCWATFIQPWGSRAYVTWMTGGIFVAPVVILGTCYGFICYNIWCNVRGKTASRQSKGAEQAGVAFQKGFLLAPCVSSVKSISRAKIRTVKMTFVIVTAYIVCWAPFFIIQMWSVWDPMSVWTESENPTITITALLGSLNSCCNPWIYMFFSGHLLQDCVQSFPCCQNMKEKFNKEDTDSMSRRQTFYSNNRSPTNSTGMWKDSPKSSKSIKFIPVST
TAAR1 antag: human TAAR1 antagonism; Q96RJ0; CHO RD-HGA16 TAAR1, Fluo-8 calcium fluorescence, antagonist; inhibition, % at 3 µM; actives 1.5% (n = 360,000); AID 624466;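 active = inhibition above a per-plate cutoff, the mean inhibition of test compounds on that plate plus 3 SD, cut at about 49% in these data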
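Assay system: CHO-derived RD-HGA16 cells stably expressing human TAAR1 plus Gα16. Timing: 140 s kinetic read after compound, 140 s after agonist. Technique: kinetic Fluo-8 calcium fluorescence measurement. Measure: % inhibition of agonist calcium response.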
OXTR potentiate: human OXTR potentiation | actives 0.061% (n = 320,000) | P30559 | CHO-OTR cells, Fluo-8 calcium fluorescence, potentiator mode; 0% = oxytocin EC15, 100% = EC100 | activation, % at 3 µM;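 active = activation above that plate's cutoff, the mean activation of tested compounds plus 3 SD, cut at about 6.6% in these data, passing the limit was not always enough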
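Material: human OTR in CHO cells. Compound: 3.0 µM, one dose. Timing: compound 6 min at room temperature before oxytocin, 100 s read. Evaluation: % activation of max/min ratio relative to oxytocin controls. Replication: single well per compound, singlicate. Signal: Fluo-8 calcium dye fluorescence.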
OXTR agonist: activates the human oxytocin receptor. P30559. actives 0.32% (n = 320,000). activation, % at 3 µM. CHO-OTR cells, Fluo-8 calcium fluorescence; normalized: DMSO 0%, oxytocin 100%. AID 2435;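 active = activation above the mean of all tested compounds plus 3 SD, cutoff set per screening run, cut at about 20% in these data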;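 also: peak over basal fluorescence ratio from a 100 s FLIPR kinetic read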
TAAR1 agonist: agonists of human TAAR1; Q96RJ0; CHO RD-HGA16 TAAR1, Fluo-8 calcium fluorescence; vehicle wells 0%, saturating PEA agonist 100%; activation, % at 3 µM; actives 0.99% (n = 360,000); AID 624467;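 active = activation above the mean activation of all test compounds in the run plus 3 SD, cut at about 38% in these data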
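System: CHO RD-HGA16 cells carrying human TAAR1 plus Gα16; Incubation: 17-24 h seeding, 75 min 37 °C dye, 30 min RT; Measured by: Fluo-8 fluorescence, 5 s baseline then 140 s kinetic read; Control set: DMSO and PEA EC100; Replication: single well for each compound.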
TAAR1 ag confirm: confirmation of human TAAR1 agonists. shares compounds with TAAR1 agonist. CHO RD-HGA16 TAAR1, Fluo-8 calcium fluorescence; scaled: DMSO 0%, maximal phenethylamine 100%. actives 82% (n = 2,400). activation, % at 3 µM. AID 651783;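 active = activation above a cutoff set at the run's mean compound activation plus 3 SD, cut at about 39% in these data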
Ga16 ag counter: nonselective agonism, TAAR1 counter-screen; shares compounds with TAAR1 agonist; CHO-Ga16 parental, Fluo-8 calcium fluorescence; normalized to maximal ATP response, DMSO zero; activation, % at 3 µM; actives 50% (n = 2,400);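 active = activation above the run cutoff, the mean activation over all tested wells plus 3 SD, cut at about 12% in these data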
TAAR1 desens: TAAR1 response desensitization, agonist counter-screen; AID 651951; CHO RD-HGA16 hTAAR1, Fluo-8 calcium, beta-PEA response inhibition; shares compounds with TAAR1 agonist; actives 46% (n = 2,400); inhibition, % at 3 µM;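 active = inhibition above the run cutoff, the mean inhibition of all test compounds plus 3 SD, cut at about 49% in these data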;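 also: beta-PEA stimulus applied at its EC80; loss of beta-PEA calcium signal after compound pretreatment read as receptor desensitization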
Ga16 nonsel ant: counter-screen for TAAR1 agonists: nonselective Ga16 antagonists; shares compounds with TAAR1 agonist; CHO-Ga16 ATP-induced calcium, Fluo-8 fluorescence; inhibition, % at 3 µM; actives 39% (n = 2,400); AID 651952;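 active = inhibition above the plate's mean compound inhibition plus 3 SD, computed per plate, cut at about 22% in these data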
Hits are given with their value; n = inactive; x = no result shown. Sampled rows, rich in hits. Any-hit rate of the full collection: about 2.3%.

SMILES	V1R ag counter	TAAR1 antag	OXTR potentiate	OXTR agonist	TAAR1 agonist	TAAR1 ag confirm	Ga16 ag counter	TAAR1 desens	Ga16 nonsel ant
CC1(C)Cc2c(sc(NC(=O)c3ccccc3Cl)c2C(=O)O)CO1	n	n	n	n	n	x	x	x	x
COc1ccc(C(=O)NC(=S)NNC(=O)c2ccc(C)cc2)cc1	108.1	106.5	n	81.8	169.7	157.1	123.7	105.3	70.5
NS(=O)(=O)c1ccc(CNC(=O)c2cc(-c3cccnc3)nc3ccccc23)cc1	n	n	n	n	n	x	x	x	x
Cc1nn(C)c(C)c1NS(=O)(=O)c1ccccc1Cl	n	n	n	n	n	x	x	x	x
CN(CCNC(=O)c1ccc(CS(=O)(=O)c2c(Cl)cccc2Cl)o1)CCc1ccccc1	n	n	n	n	44.1	55.1	n	n	n
O=C(CCc1c[nH]c2ccccc12)OCc1cccc([N+](=O)[O-])c1	n	n	n	n	n	x	x	x	x
COc1ccc(CCNC(=O)C2CC=CCC2C(=O)O)cc1 (stereo unspecified)	n	n	n	n	49.9	59.7	n	n	n
CSCCC(=O)N1CCN(CC(=O)N2CCCC2)CC1	n	n	n	n	n	x	x	x	x
COC(=O)c1sc(NC(=S)NC(=O)c2ccccc2Cl)nc1C	n	n	n	n	50.4	n	22.9	n	n
COc1ccc(C(=O)NC(=S)NNC(=O)c2ccc3ccccc3n2)cc1	n	n	n	n	51.4	89.3	69.0	n	37.5
Cc1cc(/C=C(\C#N)C(=O)Nc2ccc(F)cc2)c(C)n1-c1ccc(N2CCOCC2)c([N+](=O)[O-])c1	n	n	n	n	68.8	n	n	n	28.1
CN(CCc1ccccc1)c1cc2c(c3c1ccn3C)C1CCC2C1 (stereo unspecified)	x	n	x	x	81.5	52.0	n	n	n
C[C@H](NC(=O)c1ncn2c1C(=O)NC[C@H]2C)c1ccccc1	x	n	x	x	n	x	x	x	x
COc1ccc(CCN2C(=O)CN=C2Nc2ccc(F)cc2)cc1OC	n	n	n	n	n	x	x	x	x
Cc1ccc(C(=O)Nc2cccc(C(=O)NC3CCCC3)c2)cc1	n	n	n	n	n	x	x	x	x
CC1=C(C)CC(C(=O)NCCc2ccccc2)C(C(=O)O)C1 (stereo unspecified)	n	91.0	n	n	81.0	105.1	n	83.7	n
NC(Cc1ccc(F)cc1)c1csc(Nc2ccc(S(N)(=O)=O)cc2)n1 (stereo unspecified)	x	n	x	x	61	76	n	53	n
NCCc1nc(-c2ccccc2)cs1	n	n	n	n	56.2	73.4	n	61.1	n
CCOC(=O)C1(C)CCN1C(=O)c1cccc(Cl)c1 (stereo unspecified)	x	n	x	x	n	x	x	x	x
O=S1(=O)CC(N2CCCC2)CN1Cc1cn(Cc2ccc(Cl)cc2)nn1 (stereo unspecified)	x	n	x	x	n	x	x	x	x
OC[C@@H]1CN(Cc2cccnc2)C[C@H](n2cnc3c(N4CCCC4)ncnc32)O1	x	n	x	x	n	x	x	x	x
Cc1cc(C)nc(Nc2nc(C(N)Cc3ccc(Cl)cc3)cs2)n1 (stereo unspecified)	x	49.8	x	x	62.5	45.4	27.3	n	32.9
CC(C)(C)c1ccc(C(=O)NC(=S)NNC(=O)COc2ccccc2)cc1	n	67	n	n	124	124	101	100	81
CCOC(=O)N1CCN(S(=O)(=O)N2CCCC(C(=O)NCCCN3CCCCC3)C2)CC1 (stereo unspecified)	n	n	n	n	n	x	x	x	x
Cc1cc(NS(=O)(=O)c2ccc(NC(=S)NC(=O)c3ccc(C(C)(C)C)cc3)cc2)no1	n	n	n	n	45.0	n	n	n	n
CCCCN1Cc2cc(C(=O)c3cc(F)ccc3O)cnc2NC1=O	n	n	n	n	82	53	24	n	n
